Screening data: PubChem BioAssay, several laboratories
Ecoli WT expand = E. coli BW25113 growth inhibition, expanded screen; OD600 absorbance; growth inhibition, % at 100 µM; actives 0.15% (n = 98,000); AID 710;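 active means growth inhibition above about 50% at one test dose, limit read from the data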;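 further: growth measured after 20 h incubation at 37 °C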
Jurkat viability = reduces viability or proliferation of Jurkat cells; Jurkat E6.1 viability, ATP luminescence, 48 h; inhibition, % at 4 µM; actives 1.2% (n = 56,000); AID 463;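 active means inhibition above the mean inhibition of all tested compounds plus 3 SD, cut at about 28% in these data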
tolC growth inh = blocks growth of E. coli BW25113 tolC mutant; OD615; AID 573; growth inhibition, % at 10 µM (by protocol); actives 2.2% (n = 65,000);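 active means growth inhibition at or above a cutoff equal to the mean over every tested compound plus 3 SD, cut at about 60% in these data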;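 further: growth measured after 20 h incubation at 37 °C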
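Material: E. coli BW25113 ΔtolC::kan, tolC deletion mutant strain. Measure: percent growth inhibition. Schedule: 37 °C, 20 h exposure. Doses: single-point testing at 10 µM. Signal: A615 absorbance measurement. Buffer or medium: kanamycin-containing LB broth (50 µg/mL).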
Lung fibro prol = blocks proliferation of human lung fibroblasts | LL 47 human lung fibroblast viability, ATP luminescence; active compounds read low | actives 1.1% (n = 85,000) | viability, % at 10 µM;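 active means viability at or below 50% in the single dose screen; inactive means viability above 50%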;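 further: compound exposure lasted 72 h before the ATP readout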
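test system = LL 47 human lung fibroblasts | amount = 1,150 fibroblasts seeded per well | medium = 15% FBS in IMEM | times = overnight cell rest, 72 h compound treatment at 37 °C | measured by = CellTiter-Glo luminescence measuring cellular ATP | read-out = viability percentage against median untreated-cell control | benchmarks = cell-only wells, no compound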
H69AR growth 86K = blocks growth of human H69AR lung tumor cells. H69AR lung tumor viability, ATP luminescence, 72 h; active compounds read low. viability, % at 10 µM. actives 6% (n = 85,000);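 active means viability at or below 40%; inactive means viability above 40%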;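 further: multidrug resistant small cell line overexpressing MRP-1 efflux transporter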
HUVEC inhibit = inhibitors of human endothelial cell proliferation; viability, % at 10 µM (by protocol); AID 648; HUVEC proliferation, CellTiter-Glo luminescence, 72 h; active compounds read low; actives 1.1% (n = 86,000);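 active means viability at or below 30%; inactive means viability above 30%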
Large screens that a line does not name were inactive. Rows were chosen to be rich in hits. Some 6.4% of all compounds tested hit in one or more screens of this group.

O=c1c2[nH]c3ccc(F)cc3c2ncn1CCCn1ccnc1	Jurkat viability 32.8
CCC(C)(C)NC(=O)C(c1ccc(C)cc1)N(Cc1ccco1)C(=O)Cn1nnc2ccccc21 (configuration not stated)	none (no result: Ecoli WT expand, Jurkat viability, tolC growth inh)
CCOC(=O)CSc1nnc(CNc2ccc(Cl)cc2)n1Cc1ccccc1	none (no result: Ecoli WT expand, Jurkat viability, tolC growth inh)
CSCC[C@H](NC(=O)OC(C)(C)C)c1nnc(SCC=C(C)C)o1	none
COc1cccc(C2=NOC(C(=O)NC3CCCCC3)C2)c1 (configuration not stated)	none
Cc1ccc2c(N)c(C(=O)N(c3ccccc3)c3ccccc3)sc2n1	none (no result: Ecoli WT expand, Jurkat viability, tolC growth inh)
c1ccc(/N=C2\N=C(Nc3ccccn3)c3ccccc32)nc1	Jurkat viability 49.9, H69AR growth 86K 1.0, HUVEC inhibit 2.4 (no result: Ecoli WT expand)
COC(=O)c1ccc(NC(=O)c2ccc(N(C)S(C)(=O)=O)cc2)cc1	Jurkat viability 31
COc1ccc(OCC(=O)N2CCN(C(=O)COc3ccc(Br)cc3)CC2)cc1	H69AR growth 86K 28
c1ccc(-c2ccc3c(c2)c2c4n3CCN=C4CCC2)cc1	H69AR growth 86K 23.9, HUVEC inhibit 27.9 (no result: Jurkat viability, tolC growth inh)
Cc1oc(-c2ccccc2F)nc1CN1CCC(C(=O)NCc2ccco2)CC1	H69AR growth 86K 38
CCCCCOc1ccc(C(=O)C(c2ccccc2)N2CCOCC2)cc1 (configuration not stated)	none (no result: Ecoli WT expand, Jurkat viability, tolC growth inh)
CC(=O)NC(CC(=O)Nc1cccc(S(=O)(=O)N2CCCCC2)c1)c1ccccc1 (configuration not stated)	none (no result: Jurkat viability, tolC growth inh)
COc1ccc(NC(=O)C2CCCN(S(=O)(=O)c3ccc4c(c3)oc(=O)n4C)C2)c(OC)c1 (configuration not stated)	none (no result: Jurkat viability, tolC growth inh)
O=C(Nc1ccc(S(=O)(=O)N2CCCc3ccccc32)cc1)C1CCCO1 (configuration not stated)	tolC growth inh 67.6
CCCn1c(SCC(=O)Nc2nc3c(s2)CCCC3)nc2c1c(=O)n(C)c(=O)n2C	H69AR growth 86K 31.6
Cc1ccc(CN2C(=O)CCC2C(=O)NC(C)C)cc1 (configuration not stated)	none
CCn1cc(C(=O)NCc2ccccc2)c(=O)c2cc(F)c(N3CCN(C(=O)c4ccco4)CC3)cc21	H69AR growth 86K 12 (no result: Jurkat viability, tolC growth inh)
CCn1c(=NC(=O)CSC(C)=O)sc2cc(F)ccc21	H69AR growth 86K 28 (no result: Jurkat viability)
COc1cccc(N(C(=O)CNC(=O)c2ccco2)C(C(=O)NC2CCCCC2)c2ccncc2)c1 (configuration not stated)	none
CCOC(=O)CNC(=O)CSc1nc2ncc(Br)cc2[nH]1	none (no result: H69AR growth 86K)
COc1ccccc1-c1cc(C(=O)N2CCN(c3ccccc3OC)CC2)no1	tolC growth inh 64, H69AR growth 86K 28
CN(O)/C=c1/ccc2c(n1)C(=O)C=CC=2	H69AR growth 86K 36.7
O=C1CN(C(=O)c2cc(Br)c(Br)s2)c2ccccc2N1	H69AR growth 86K 16 (no result: Jurkat viability, tolC growth inh)
CCCc1nnc(SCC(=O)N2CCOCC2)n1C	none (no result: Ecoli WT expand, Jurkat viability, tolC growth inh)
CCC(C)(C)n1nnnc1CN(Cc1ccc(Cl)cc1)Cc1ccco1	tolC growth inh 81
O=C1CC(c2ccccc2)n2nc(NC(=O)c3ccccc3)nc2N1 (configuration not stated)	none (no result: Jurkat viability, tolC growth inh, Lung fibro prol, H69AR growth 86K, HUVEC inhibit)
CCNc1nc(NC(C)C)nc(N(C#N)Cc2ccccc2)n1	tolC growth inh 67.0
CC(C)N1CCc2c(sc(NC(=O)c3ccc(S(=O)(=O)N4CCOCC4)cc3)c2C#N)C1	none
Cc1cc2nc(-c3ccc(SCC(=O)N4CCN(C(=O)c5ccco5)CC4)nc3)[nH]c2cc1C	H69AR growth 86K 12.3 (no result: Jurkat viability)
C=CCNC(=O)C1CC(c2cccc(OC)c2)=NO1 (configuration not stated)	H69AR growth 86K 2.8
COc1cc(C2C(C#N)=C(N)Oc3cc(O)ccc32)cc2c1OCO2 (configuration not stated)	H69AR growth 86K 23.5
COc1ccccc1N1CCN(c2cc(C)nc3nc(C)nn23)CC1	H69AR growth 86K 40
Cc1cc([N+](=O)[O-])nn1CC(=O)NNC(=S)Nc1ccc(F)cc1	none (no result: Jurkat viability, tolC growth inh, Lung fibro prol, H69AR growth 86K, HUVEC inhibit)
OC(Cn1ccnc1)c1ccc(Cl)cc1Cl (configuration not stated)	none (no result: Jurkat viability)
c1ccc(-c2nc(-c3cccs3)[nH]c2-c2ccccc2)cc1	none (no result: Jurkat viability, tolC growth inh, Lung fibro prol, H69AR growth 86K, HUVEC inhibit)
COc1ccc(-n2c(Cc3cccn3C)nnc2SCC(=O)Nc2ccc(C)c(Cl)c2)cc1	tolC growth inh 74.8
CCOC(=O)CNC(=O)c1ccccc1	none (no result: Jurkat viability, tolC growth inh)
CCOC(=O)N1CCc2c(sc(NC(=O)c3ccc(S(=O)(=O)N4CCCC4)cc3)c2C#N)C1	Lung fibro prol 38.2, H69AR growth 86K 13.3
Cc1[nH]n2c(=O)c3c(nc2c1-c1ccc(Cl)cc1)CCC3	tolC growth inh 99.8, H69AR growth 86K 25.9 (no result: Jurkat viability)
Cc1ccc(NC2=NCC(=O)N2Cc2ccc3c(c2)OCO3)cc1	none
Cc1[nH]n2c(=O)c3c(nc2c1-c1ccccc1)CCC3	H69AR growth 86K 24.9
COc1ccc(/C=C/C(=O)Nc2c(C)nn(C)c2C)cc1COc1ccc(Cl)cc1Br	none (no result: Ecoli WT expand, Jurkat viability, tolC growth inh)
c1ccc(Nc2ccccn2)cc1	none (no result: Jurkat viability, tolC growth inh)
Cc1ccc(N(CC(O)Cn2c3ccccc3c3ccccc32)S(C)(=O)=O)cc1 (configuration not stated)	H69AR growth 86K 32 (no result: Jurkat viability, tolC growth inh)
COc1ccc(S(=O)(=O)Cc2ccc(C(=O)N3CCN(c4cccc(C)c4)C(C)C3)o2)cc1 (configuration not stated)	Jurkat viability 90, H69AR growth 86K 25
Cc1cnc(Nc2nc3ccccc3o2)nc1C(=O)Nc1cccc(C(F)(F)F)c1	Lung fibro prol 44.3, H69AR growth 86K 1.3
COc1ccccc1N1CCN(C(=O)c2cc(-c3ccc(Cl)cc3)on2)CC1	none
CCOC(=O)c1c(NC(=O)Cc2cccs2)sc(C(=O)NC2CCCC2)c1C	H69AR growth 86K 27.8 (no result: Jurkat viability, tolC growth inh)
COc1ccc(C(=O)NC(C)c2nc3ccccc3n2C)cc1OC (configuration not stated)	none (no result: Jurkat viability)
Cc1cccc(C)c1NC(=O)CSCC(=O)c1ccc(O)c(O)c1	H69AR growth 86K 18.3 (no result: Jurkat viability)
CCOC(=O)N1CCN(S(=O)(=O)c2ccc(C(=O)Nc3nc4c(s3)CC(C)CC4)cc2)CC1 (configuration not stated)	Lung fibro prol 7.7, H69AR growth 86K 7.5, HUVEC inhibit 16.6
CCOc1ccc(OCC)c(Nc2cc(C)nc3nc(C)nn23)c1	H69AR growth 86K 32.0 (no result: Ecoli WT expand)
O=C(NCc1ccc2c(c1)OCO2)c1ccc(COc2cccc(Cl)c2)o1	tolC growth inh 79.4
Nn1cnnc1N/N=C/c1cc(Br)cc(Br)c1O	none (no result: Jurkat viability, tolC growth inh, Lung fibro prol, H69AR growth 86K, HUVEC inhibit)
O=S(=O)(NCc1ccccc1)c1ccc(S(=O)(=O)N(Cc2cccs2)CC2CCCO2)cc1 (configuration not stated)	none (no result: Jurkat viability, tolC growth inh)
CCOC(=O)C1CCN(S(=O)(=O)C(F)(F)c2nc3ccccc3s2)CC1	none (no result: Jurkat viability)
CN1CCN(c2ncnc3c2[nH]c2ccc(F)cc23)CC1	none (no result: Jurkat viability)
CN(C)S(=O)(=O)c1ccc2[nH]cc(/C=C/c3nc4ccccc4c(=O)n3-c3ccccc3)c2c1	H69AR growth 86K 36.5 (no result: Jurkat viability, tolC growth inh)
CCOC(=O)c1c(C)nc2c(c(SC)nn2-c2ccccc2)c1N	none (no result: Jurkat viability, tolC growth inh, Lung fibro prol, H69AR growth 86K, HUVEC inhibit)
CCOC(=O)CC1C(=O)NCCN1S(=O)(=O)c1ccc(Cl)cc1Cl (configuration not stated)	none (no result: Jurkat viability, tolC growth inh, Lung fibro prol, H69AR growth 86K, HUVEC inhibit)
CSc1nc2nc3c(c(=O)n2[nH]1)CN(Cc1ccccc1)CC3	Jurkat viability 102
COc1ccccc1N1CCN(C(=O)c2cc(-c3ccc(C)cc3)on2)CC1	tolC growth inh 86
